Source: ChEMBL document CHEMBL1833896, “Acylglycinamides as inhibitors of glycine transporter type 1” (Bioorg Med Chem Lett, 2011)

Assays:
[1] = Intrinsic clearance in rat microsomes; type: ADME, Microsome
[2] = Lipophilicity, log D of the compound; type: physicochemical; details: chromatographic hydrophobicity index (CHI) method
In short: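 Lipophilicity was measured by a chromatographic method.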

[3] = Intrinsic clearance in human microsomes; type: ADME, Microsome
[4] = Oral bioavailability in rat; type: ADME, organism-based; details: in vivo
Rattus norvegicus = species: Rattus norvegicus; experiment: Liver blood flow in rat; type: ADME, organism-based
[5] = Ratio of drug level in brain to blood in rat; type: ADME, tissue-based; details: read-out: BBR

O=C(CN(CC1CC1)C(=O)c1ccc(-c2ccccn2)cc1)Nc1cc(F)cc(F)c1
CL [1]: 5 mL/min/g
logD [2]: 3.1
CL [3]: < 0.5 mL/min/g

O=C(CN(C(=O)c1ccc(-c2ccccn2)cc1)C1CCCC1)Nc1cc(F)cc(F)c1
CL [1]: 3.7 mL/min/g
logD [2]: 3.4
CL [3]: 1.9 mL/min/g

CC(C)N(CC(=O)Nc1cc(F)cc(F)c1)C(=O)c1ccc(-c2ccccn2)cc1
CL [1]: 1.8 mL/min/g
logD [2]: 3
CL [3]: < 0.5 mL/min/g

O=C(CN(C(=O)c1ccc(-c2ccccn2)cc1)C1CCOCC1)Nc1cc(F)cc(F)c1
bioavailability [4]: 25%
QH (Rattus norvegicus): 75%
CL [1]: 0.6 mL/min/g
logD [2]: 2.5
Kp [5]: 0.2
CL [3]: < 0.5 mL/min/g

CCC(C)N(CC(=O)Nc1cc(F)cc(F)c1)C(=O)c1ccc(-c2ccccn2)cc1 (configuration not stated)
CL [1]: 3.8 mL/min/g
logD [2]: 3.3
CL [3]: 4.3 mL/min/g

O=C(CN(CC1CCC1)C(=O)c1ccc(-c2ccccn2)cc1)Nc1cc(F)cc(F)c1
CL [1]: 4.8 mL/min/g
logD [2]: 3.5
CL [3]: 2 mL/min/g

COCC(C)N(CC(=O)Nc1cc(F)cc(F)c1)C(=O)c1ccc(-c2ccccn2)cc1 (configuration not stated)
CL [1]: 4.2 mL/min/g
logD [2]: 3
CL [3]: 5.8 mL/min/g

COCCN(CC(=O)Nc1cc(F)cc(F)c1)C(=O)c1ccc(-c2ccccn2)cc1
CL [1]: 3 mL/min/g
CL [3]: 1.5 mL/min/g

CCC(COC)N(CC(=O)Nc1cc(F)cc(F)c1)C(=O)c1ccc(-c2ccccn2)cc1 (configuration not stated)
CL [1]: 6.7 mL/min/g
logD [2]: 3.3
CL [3]: 9.6 mL/min/g

O=C(CN(C(=O)c1ccc(-c2ccccn2)cc1)C1CCOC1)Nc1cc(F)cc(F)c1 (configuration not stated)
CL [1]: 3.2 mL/min/g
logD [2]: 2.5
CL [3]: 3.9 mL/min/g

COc1ccc(C(=O)N(CC(=O)Nc2cc(F)cc(F)c2)C2CCCCC2)cc1
logD [2]: 3.7

CN1CCC(C(=O)N(CC(=O)Nc2cc(F)cc(F)c2)C2CCCCC2)CC1
logD [2]: 1.8

O=C(CN(C(=O)C1CCOCC1)C1CCCCC1)Nc1cc(F)cc(F)c1
logD [2]: 3

O=C(CN(C(=O)c1cccnc1)C1CCCCC1)Nc1cc(F)cc(F)c1
logD [2]: 2.7

Cn1ccc(C(=O)N(CC(=O)Nc2cc(F)cc(F)c2)C2CCCCC2)n1
logD [2]: 3

CN(C)CCOc1ccc(C(=O)N(CC(=O)Nc2cc(F)cc(F)c2)C2CCCCC2)cc1
logD [2]: 2.4

O=C(CN(C(=O)c1ccc(-n2ccnc2)cc1)C1CCCCC1)Nc1cc(F)cc(F)c1
CL [1]: 1.2 mL/min/g
logD [2]: 2.7
CL [3]: 6.1 mL/min/g

O=C(CN(C(=O)c1ccc(N2CCCC2)nc1)C1CCCCC1)Nc1cc(F)cc(F)c1
logD [2]: 3.6

O=C(CN(C(=O)c1ccc(N2CCCC2)cc1)C1CCCCC1)Nc1cc(F)cc(F)c1
logD [2]: 4.5

O=C(CN(C(=O)c1ccc(-c2ccccn2)cc1)C1CCCCC1)Nc1cc(F)cc(F)c1
CL [1]: 15.4 mL/min/g
logD [2]: 3.7
CL [3]: 5.2 mL/min/g

COc1ccc(C(=O)N(Cc2[nH]ncc2-c2ccccc2)C2CCCCC2)cc1
logD [2]: 3.1

COc1ccc(C(=O)N(Cc2c(C)noc2-c2ccccc2)C2CCCCC2)cc1
logD [2]: 4.1

COc1ccc(C(=O)N(Cc2csc(-c3ccccc3)n2)C2CCCCC2)cc1
logD [2]: 4.6

COc1ccc(C(=O)N(Cc2c[nH]c(-c3ccccc3)n2)C2CCCCC2)cc1
logD [2]: 2.9

COc1ccc(C(=O)N(Cc2cn(-c3ccccc3)nn2)C2CCCCC2)cc1
logD [2]: 3.5

COc1ccc(C(=O)N(Cc2ccc(-c3ccc(Cl)cc3)o2)C2CCCCC2)cc1
logD [2]: 5

COc1ccc(C(=O)N(Cc2cc(-c3ccccc3)on2)C2CCCCC2)cc1
logD [2]: 4.2

CC(C)CN(CC(=O)Nc1cc(F)cc(F)c1)C(=O)c1ccc(-c2ccccn2)cc1
CL [1]: 4.9 mL/min/g
logD [2]: 3.3
CL [3]: 1.3 mL/min/g

O=C(CN(C(=O)c1ccc(-c2ccccn2)cc1)C1CCCOC1)Nc1cc(F)cc(F)c1 (racemic)
bioavailability [4]: 15%
QH (Rattus norvegicus): 75%
CL [1]: 2 mL/min/g
logD [2]: 2.7
Kp [5]: 0.2
CL [3]: 2.9 mL/min/g
